Activity calls are given as the source filed them. The calls are words filed in the database; no cut-off is given here.
Columns and labels:
A549 = test: Cytotoxicity against human A549 cells assessed as growth inhibition by MTT assay; type: functional, cell-based
Procedure, shortened: (§1)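 Modified MTT colorimetric assay on human lung adenocarcinoma A549 and human osteosarcoma MG63 cells, with adriamycin as the positive control.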

MG-63 = test: Cytotoxicity against human MG63 cells assessed as growth inhibition by MTT assay; type: functional, cell-based; procedure, shortened: as §1
Nakaseomyces glabratus = test: Antifungal activity against Candida glabrata 537 assessed as growth inhibition by automatic microplate reader analysis; type: functional
Procedure, shortened: (§2)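 Broth microdilution growth read by optical density at 630 nm on a microplate reader. MIC80 was taken as the first well showing roughly 80% growth reduction relative to the drug-free well.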

Candida albicans [1] = test: Antifungal activity against Candida albicans Y0109 assessed as growth inhibition by automatic microplate reader analysis; type: functional; procedure, shortened: as §2
Nannizzia gypsea = test: Antifungal activity against Microsporum gypseum Cmccfmza assessed as growth inhibition by automatic microplate reader analysis; type: functional; procedure, shortened: as §2
Cryptococcus neoformans = test: Antifungal activity against Cryptococcus neoformans 32609 assessed as growth inhibition by automatic microplate reader analysis; type: functional; procedure, shortened: as §2
Candida albicans [2] = test: Antifungal activity against Candida albicans SC5314 assessed as growth inhibition by automatic microplate reader analysis; type: functional; procedure, shortened: as §2
Trichophyton rubrum = test: Antifungal activity against Trichophyton rubrum Cmccftla assessed as growth inhibition by automatic microplate reader analysis; type: functional; procedure, shortened: as §2
Candida parapsilosis = test: Antifungal activity against Candida parapsilosis 22019 assessed as growth inhibition by automatic microplate reader analysis; type: functional; conditions: Lodderomyces parapsilosis; procedure, shortened: as §2
Aspergillus fumigatus = test: Antifungal activity against Aspergillus fumigatus 07544 assessed as growth inhibition by automatic microplate reader analysis; type: functional; procedure, shortened: as §2

| Compound | IC50 (A549) | inhibition (MG-63) | MIC80 (Nakaseomyces glabratus) [µg/mL] | MIC80 (Candida albicans [1]) [µg/mL] | MIC80 (Nannizzia gypsea) [µg/mL] | MIC80 (Cryptococcus neoformans) [µg/mL] | MIC80 (Candida albicans [2]) [µg/mL] | MIC80 (Trichophyton rubrum) [µg/mL] | inhibition (A549) | MIC80 (Candida parapsilosis) [µg/mL] | MIC80 (Aspergillus fumigatus) [µg/mL] |
| --- | --- | --- | --- | --- | --- | --- | --- | --- | --- | --- | --- |
| COc1cccc2c1C(=O)c1c(O)c3c(c(O)c1C2=O)C[C@@](O)(C(=O)CO)C[C@@H]3O[C@H]1C[C@H](N)[C@H](O)[C@H](C)O1 [DOXORUBICIN] | Not Active | inactive |  |  |  |  |  |  |  |  |  |
| C/C=C/C=C/C=C/[C@H]1C[C@@H](O)C[C@H](O)[C@@H]1CO |  | inactive | 16 | 16 | 16 | 8 | 16 | 8 | inactive | 16 | > 64 |
| CCC(C)n1ncn(-c2ccc(N3CCN(c4ccc(OCC5COC(Cn6cncn6)(c6ccc(Cl)cc6Cl)O5)cc4)CC3)cc2)c1=O (configuration not stated) [ITRACONAZOLE] |  |  | 2 | 4 | 4 | 4 | 4 | 2 |  | 8 | 32 |
| C/C=C/C=C/C=C/[C@H]1C[C@@H](O)[C@H](O)C(=O)[C@@H]1CO |  | inactive | 16 | 16 | > 64 | 16 | 16 | 16 | inactive | 16 | > 64 |
| OC(Cn1cncn1)(Cn1cncn1)c1ccc(F)cc1F [FLUCONAZOLE] |  |  | 2 | 0.25 | 8 | 1 | 0.25 | 1 |  | 1 | > 64 |
| C[C@@H](O)/C=C/C=C/[C@H]1OC[C@H]2[C@@H](O)[C@@H](O)[C@H](O)C[C@@H]21 |  | inactive | > 64 | > 64 | > 64 | > 64 | > 64 | > 64 | inactive | > 64 | > 64 |
| CN(C/C=C/C#CC(C)(C)C)Cc1cccc2ccccc12 [TERBINAFINE] |  |  | 8 | > 64 | 0.25 | 8 | 64 | 1 |  | 8 | 4 |
| CC(=O)N1CCN(c2ccc(OCC3COC(Cn4ccnc4)(c4ccc(Cl)cc4Cl)O3)cc2)CC1 (configuration not stated) [KETOCONAZOLE] |  |  | 0.125 | 0.0625 | 0.125 | 0.25 | 0.125 | 0.0625 |  | 0.25 | 2 |
| C[C@@H](c1ncncc1F)[C@](O)(Cn1cncn1)c1ccc(F)cc1F [VORICONAZOLE] |  |  | 0.25 | 0.5 | 0.5 | 0.25 | 0.25 | 0.125 |  | 2 | 4 |
| C/C=C/C=C/C=C/[C@H]1C[C@@H](O)[C@H](O)[C@H](O)[C@@H]1CO |  | inactive | > 64 | 16 | > 64 | > 64 | > 64 | > 64 | inactive | > 64 | > 64 |
